ChEMBL document CHEMBL1148712, “Design, synthesis, and SAR study of a series of N-alkyl-N'-[2-(aryloxy)-5-nitrobenzenesulfonyl]ureas and -cyanoguanidine as selective antagonists of the TPalpha and TPbeta isoforms of the human thromboxane A2 receptor” (J Med Chem, 2007)
The source made the active and inactive calls. No cut-off for these calls is given here.

Tests used:
Thromboxane A2 receptor [1] = target: T1, Thromboxane A2 receptor (Homo sapiens, UniProt P21731); test: Antagonist activity at human thromboxane A2 receptor isoform alpha expressed in HEK293 cells assessed as inhibition of U46619-induced calcium mobilization; assay type: functional, cell-based
T1 sequence (P21731 whole entry): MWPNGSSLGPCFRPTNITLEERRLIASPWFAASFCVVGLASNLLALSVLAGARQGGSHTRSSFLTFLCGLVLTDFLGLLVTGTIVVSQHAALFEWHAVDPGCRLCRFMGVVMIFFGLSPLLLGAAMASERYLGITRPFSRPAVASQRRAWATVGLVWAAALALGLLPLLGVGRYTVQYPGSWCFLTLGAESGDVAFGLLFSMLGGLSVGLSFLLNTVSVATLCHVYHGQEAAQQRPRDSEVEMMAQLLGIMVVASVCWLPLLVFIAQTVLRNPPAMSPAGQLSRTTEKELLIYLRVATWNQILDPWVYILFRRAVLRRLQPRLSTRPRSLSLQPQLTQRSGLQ
Outline: (§1)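 HA-tagged receptor stably overexpressed in HEK293 cells grown in DMEM with 10% FBS. Trypsinized cells washed in Krebs-HEPES pH 7.4, loaded 1 h with Fluo-4/AM (5 µg/mL), rinsed, 150 000 cells/well. Compound (10^-8 to 10^-5 M final) for 10 min before U46619 (1 µM final). Emission at 538; Triton/EGTA calibration, Kd 385 nM. IC50 by nonlinear regression, ≥3 curves.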

Thromboxane A2 receptor [2] = target: T1, Thromboxane A2 receptor; test: Antagonist activity at human thromboxane A2 receptor isoform beta expressed in HEK293 cells assessed as inhibition of U46619-induced calcium mobilization; assay type: functional, cell-based; outline: as §1
[3] = target: T2, Thromboxane A2 receptor (Homo sapiens) (UniProt P21731); test: Ratio of IC50 for thromboxane A2 receptor isoform alpha to IC50 for thromboxane A2 receptor isoform beta; assay type: functional
T2 sequence (whole entry): T1 sequence (P21731 whole entry)
Outline: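 Selectivity index calculated as IC50 for TPα divided by IC50 for TPβ. Both IC50s come from U46619 (1 µM)-induced Fluo-4 [Ca2+]i assays in HEK293 cells stably overexpressing the respective isoform.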

Platelet = test: Inhibition of U46619-induced human platelet aggregation; assay type: functional, cell-based
Outline: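 Turbidimetric Born method on PRP from 10 healthy donors aged 20-30, medication-free for 14 days. Platelets adjusted to 3 × 10⁸ cells/mL with PPP, stirred at 1000 rpm. Compound (10^-9 to 10^-5 M) preincubated 3 min at 37 °C, then U46619 (1 µM final). Maximum light transmission read 6 min after inducer; IC50 by nonlinear regression from ≥3 curves.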

[4] = target: T2, Thromboxane A2 receptor (Homo sapiens); test: Antagonist activity at human thromboxane A2 receptor isoform beta expressed in HEK293 cells assessed as inhibition of U46619-induced calcium mobilization at 0.1 uM; assay type: functional, cell-based
Outline: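 HEK293 cells stably overexpressing HA-tagged TPβ, loaded 1 h with Fluo-4/AM (5 µg/mL) in Krebs-HEPES pH 7.4. Compound at 0.1 µM for 10 min, then U46619 (1 µM final). Fluorescence calibrated to [Ca2+]i with Triton X-100 and EGTA; response taken against the rise with U46619 alone.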

Row | IC50 (Thromboxane A2 receptor [1]) | IC50 (Thromboxane A2 receptor [2]) | Ratio IC50 [3] | IC50 (Platelet) | Activity [4] | SMILES
1 | 528 nM | 52 nM | 10.2 | – | – | COc1cc(C)ccc1Oc1ccc([N+](=O)[O-])cc1S(=O)(=O)NC(=O)NC(C)(C)C
2 | 1010 nM | 120 nM | 8.4 | – | – | CCCCCNC(=O)NS(=O)(=O)c1cc([N+](=O)[O-])ccc1Oc1ccc(Br)cc1
3 | – | – | 6.01 | – | – | Cc1ccc(Nc2ccc([N+](=O)[O-])cc2S(=O)(=O)NC(=O)NC(C)(C)C)cc1
4 | 3060 nM | 387 nM | 7.9 | – | – | CCCCCNC(=O)NS(=O)(=O)c1cc([N+](=O)[O-])ccc1Oc1ccccc1Cl
5 | 2150 nM | 401 nM | 5.4 | – | – | CC(C)(C)NC(=O)NS(=O)(=O)c1cc([N+](=O)[O-])ccc1Oc1ccc(I)cc1
6 | 470 nM | 95 nM | 4.9 | – | – | CC(C)(C)NC(=O)NS(=O)(=O)c1cc([N+](=O)[O-])ccc1Oc1cccc(I)c1
7 | 27200 nM | 4840 nM | 5.6 | – | – | CCCCCNC(=O)NS(=O)(=O)c1cc([N+](=O)[O-])ccc1Oc1ccc(OCCC)cc1
8 | 1660 nM | 523 nM | 3.2 | – | – | CC(C)(C)NC(=O)NS(=O)(=O)c1cc([N+](=O)[O-])ccc1Oc1ccc(Br)cc1
9 | 3130 nM | 423 nM | 7.4 | – | – | CCCCCNC(=O)NS(=O)(=O)c1cc([N+](=O)[O-])ccc1Oc1ccccc1Br
10 | 5860 nM | 413 nM | 14.2 | – | – | CCCCCNC(=O)NS(=O)(=O)c1cc([N+](=O)[O-])ccc1Oc1cccc(Br)c1
11 | 4520 nM | 885 nM | 5.1 | – | – | CCCCCNC(=O)NS(=O)(=O)c1cc([N+](=O)[O-])ccc1Oc1cccc(I)c1
12 | 1630 nM | 181 nM | 9 | – | – | CCCCCNC(=O)NS(=O)(=O)c1cc([N+](=O)[O-])ccc1Oc1ccccc1C
13 | 2190 nM | 302 nM | 7.2 | – | – | CCCCCNC(=O)NS(=O)(=O)c1cc([N+](=O)[O-])ccc1Oc1ccc(I)cc1
14 | 4220 nM | 448 nM | 9.4 | – | – | CCCNC(=O)NS(=O)(=O)c1cc([N+](=O)[O-])ccc1Oc1ccc(C)cc1
15 | 673 nM | 42 nM | 16.1 | – | – | CCCCNC(=O)NS(=O)(=O)c1cc([N+](=O)[O-])ccc1Oc1ccccc1C
16 | 2670 nM | 446 nM | 6 | – | – | CCCCCNC(=O)NS(=O)(=O)c1cc([N+](=O)[O-])ccc1Oc1ccc(OC)cc1

Further lines, the molecule ahead of its results:

Row | SMILES | IC50 (Thromboxane A2 receptor [1]) | IC50 (Thromboxane A2 receptor [2]) | Ratio IC50 [3] | IC50 (Platelet) | Activity [4]
17 | CCCCCNC(=O)NS(=O)(=O)c1cc([N+](=O)[O-])ccc1Oc1cccc(Cl)c1 | 2390 nM | 201 nM | 11.9 | – | –
18 | CCOc1ccc(Oc2ccc([N+](=O)[O-])cc2S(=O)(=O)NC(=O)NC(C)(C)C)cc1 | 19200 nM | 1100 nM | 17.5 | – | –
19 | Cc1ccccc1Oc1ccc([N+](=O)[O-])cc1S(=O)(=O)NC(=O)NC(C)(C)C | 3760 nM | 233 nM | 16.1 | – | –
20 | Cc1cccc(Oc2ccc([N+](=O)[O-])cc2S(=O)(=O)NC(=O)NC(C)C)c1 | 2640 nM | 205 nM | 12.9 | – | –
21 | CC(C)(C)NC(=O)NS(=O)(=O)c1cc([N+](=O)[O-])ccc1Oc1ccccc1Cl | 2420 nM | 205 nM | 11.8 | – | –
22 | CC(C)(C)NC(=O)NS(=O)(=O)c1cc([N+](=O)[O-])ccc1Oc1ccccc1Br | 2580 nM | 151 nM | 17 | – | –
23 | CCCCCNC(=O)NS(=O)(=O)c1cc([N+](=O)[O-])ccc1Oc1ccc(Cl)c(C)c1 | 3720 nM | 565 nM | 6.6 | – | –
24 | CC(C)(C)NC(=O)NS(=O)(=O)c1cc([N+](=O)[O-])ccc1Oc1ccc(Cl)cc1 | 3050 nM | 400 nM | 7.6 | – | –
25 | CCCCCNC(=O)NS(=O)(=O)c1cc([N+](=O)[O-])ccc1Oc1ccc(Cl)cc1 | 871 nM | 98 nM | 8.9 | – | –
26 | CCCCNC(=O)NS(=O)(=O)c1cc([N+](=O)[O-])ccc1Oc1cccc(C)c1 | 1910 nM | 155 nM | 12.3 | – | –
27 | COc1cccc(Oc2ccc([N+](=O)[O-])cc2S(=O)(=O)NC(=O)NC(C)(C)C)c1 | 1970 nM | 99 nM | 19.9 | – | –
28 | CCCCCNC(=O)NS(=O)(=O)c1cc([N+](=O)[O-])ccc1Oc1cccc(C)c1 | 2530 nM | 223 nM | 11.3 | – | –
29 | CCCOc1ccc(Oc2ccc([N+](=O)[O-])cc2S(=O)(=O)NC(=O)NC(C)(C)C)cc1 | 10800 nM | 875 nM | 12.3 | – | –
30 | Cc1cc(Oc2ccc([N+](=O)[O-])cc2S(=O)(=O)NC(=O)NC(C)(C)C)ccc1Cl | 1060 nM | 111 nM | 9.6 | – | –
31 | Cc1ccc(Oc2ccc([N+](=O)[O-])cc2S(=O)(=O)NC(=NC(C)(C)C)NC#N)cc1 | 2080 nM | 579 nM | – | – | –
32 | Cc1ccc(Oc2ccc([N+](=O)[O-])cc2S(=O)(=O)NC(=O)NC(C)C)cc1 | 8760 nM | 843 nM | 10.4 | – | –
33 | COc1ccc(Oc2ccc([N+](=O)[O-])cc2S(=O)(=O)NC(=O)NC(C)(C)C)cc1 | 1940 nM | 152 nM | 12.7 | – | –
34 | Cc1ccc(Oc2ccc([N+](=O)[O-])cc2S(=O)(=O)N/C(=N\C#N)NC(C)(C)C)cc1 | – | – | 3.6 | – | –
35 | CC(C)(C)NC(=O)NS(=O)(=O)c1cc([N+](=O)[O-])ccc1Oc1cccc(Br)c1 | 683 nM | 59 nM | 11.6 | – | –
36 | CCCCCNC(=O)NS(=O)(=O)c1cc([N+](=O)[O-])ccc1Oc1ccc(OCC)cc1 | 13600 nM | 749 nM | 18.1 | – | –
37 | Cc1cccc(Oc2ccc([N+](=O)[O-])cc2S(=O)(=O)NC(=O)NC(C)(C)C)c1 | 398 nM | 17 nM | – | 513 nM | Active
38 | CC(C)(C)NC(=O)NS(=O)(=O)c1cc([N+](=O)[O-])ccc1Oc1cccc(Cl)c1 | 698 nM | 73 nM | 9.6 | – | –
39 | Cc1ccccc1Oc1ccc([N+](=O)[O-])cc1S(=O)(=O)NC(=O)NC(C)C | 8750 nM | 501 nM | 17.5 | – | –
